Measured values collected from several papers.
Compare with care: the assays were run in different laboratories.
Target: Serine/threonine-protein kinase 24 (STK24, Homo sapiens, UniProt Q9Y6E0)

Structure (SMILES)	test	setting	remaining binding [%]
O=C(NC[C@@H]1[C@H]2CN(C(=O)OCc3cc(C(F)(F)F)cc(C(F)(F)F)c3)C[C@@H]12)c1ccc2[nH]nnc2c1	cell-free assay, competition with immobilised ligand	1 µM	90
N[C@@H]1CCN(c2nccc(-c3cnn4ncccc34)n2)C1	binding	1 µM	100
CNC(=O)[C@@H]1CC[C@@H](n2c(-c3ccc4cnccc4c3)nc3ccc(C(=O)NCc4cccc(C(N)=O)c4)cc32)C1	binding, competition with immobilised ligand	1 µM	100
O=C(NCCCN1CCOCC1)c1ccc(Nc2nccc(-c3cc4ccccc4s3)n2)cc1	binding, competition with immobilised ligand	1 µM	39
FC(F)(F)Oc1cccc(-c2cnc3ccc(-c4ccncc4)nn23)c1	cell-free assay, competition with immobilised ligand	5 µM	86
FC(F)(F)c1ccc2c(c1)nc(-c1cccnc1)n2C1CC1	cell-free assay, competition with immobilised ligand	1 µM	100
O=C(c1ccc(Nc2nccc(-c3cc4ccccc4s3)n2)cc1)N1CCC(N2CCCC2)CC1	binding, competition with immobilised ligand	1 µM	83
CC1CCCN1c1nccc(-c2cnn3ncccc23)n1 (stereo not shown)	binding	1 µM	100
Nc1ncc2c(n1)-c1c([nH]c3ccc(C#CC4CC4)cc13)CCCC2	binding, competition with immobilised ligand	1 µM	80
CCN1CCN(Cc2ccc(C(=O)Nc3ccc(C)c(Oc4ccc5c(c4)CC(=O)N5)c3)cc2C(F)(F)F)CC1	binding, competition with immobilised ligand	1 µM	94
O=C(NS(=O)(=O)c1ccc(NCC2CCOCC2)c([N+](=O)[O-])c1)c1ccc(N2CCN(Cc3ccc(C(F)(F)F)cc3-c3ccc(Cl)cc3)CC2)cc1Oc1cnc2[nH]ccc2c1	cell-free assay, competition with immobilised ligand	1 µM	100
CN(C)c1nccc(-c2cnc3ncccn23)n1	binding	1 µM	94
CN(C(=O)c1ccccc1)c1cc(N(C)c2ccc3c(c2)CCc2ccc(C(=O)NCCN4CCOCC4)cc2C3=O)ccc1F	cell-free assay, competition with immobilised ligand	1 µM	100
F[C@@H]1CCN(c2nccc(-c3cnn4ncccc34)n2)C1	binding	1 µM	93
O=C(c1ccc(Nc2ncc(Cl)c(-c3ccc(Cl)s3)n2)cc1)N1CCC(N2CCCC2)CC1	binding, competition with immobilised ligand	1 µM	44
Cc1nc(Cc2cccc(C(F)(F)F)c2)sc1-c1ccc(C(N)=O)nc1	cell-free assay, competition with immobilised ligand	1 µM	100
O=C(NCC1CCOCC1)c1n[nH]cc1NC(=O)c1c(F)cccc1F	binding, competition with immobilised ligand	1 µM	89
C[C@H](c1cccc(C#N)c1)n1cc(Cl)cc(C(N)=O)c1=N	cell-free assay, competition with immobilised ligand	1 µM	89
COc1ccnn2ncc(-c3ccnc(N(C)C)n3)c12	binding	1 µM	100
